In ChEMBL document CHEMBL1153735, “Synthesis and in vitro cytostatic activity of new beta-D-arabino furan[1',2':4,5]oxazolo- and arabino-pyrimidinone derivatives” (Eur J Med Chem, 2010):
Active and inactive are the calls of the source. No cut-off for these calls is given here.

Legend:
CCRF-CEM = experiment: Cytotoxicity against human CEM cells after 2 days; assay type: functional, cell-based; conditions: for IC50: Homo sapiens, CCRF-CEM, 48 h
L1210 = experiment: Cytotoxicity against mouse L1210 cells after 2 days; assay type: functional, cell-based; conditions: L1210, 48 h
How it was run: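 L1210 cells at 300,000–500,000 cells/mL were added to an equal volume of diluted compound. After 2 days at 37 °C, cells were counted with a Coulter counter. IC50 is the concentration that inhibits proliferation by 50%.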

[1] = Cytotoxicity against human Molt4/C8 cells after 2 days; assay type: functional, cell-based; conditions: MOLT-4, 48 h
Human alphaherpesvirus 2 = experiment: Antiviral activity against HSV2 G infected in human HEL cells assessed as inhibition of virus induced cytopathic effect; assay type: functional, organism-based; conditions: strain G
How it was run: (§1)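 Confluent monolayers in 96-well plates were infected with 100 CCID50 of virus, with 1 h adsorption before residual virus was removed. Cultures were then kept with test compound at 200, 40 or 8 μM. Cytopathic effect was scored once it was complete in untreated infected controls.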

[2] = test system: Vesicular stomatitis virus; experiment: Antiviral activity against VSV infected in human HEL cells assessed as inhibition of virus induced cytopathic effect; assay type: functional, organism-based
Vaccinia virus = experiment: Antiviral activity against Vaccinia virus infected in human HEL cells assessed as inhibition of virus induced cytopathic effect; assay type: functional, organism-based; conditions: Orthopoxvirus vaccinia
Human respirovirus 3 = experiment: Antiviral activity against Parainfluenza virus 3 infected in african green monkey Vero cells assessed as inhibition of virus induced cytopathic effect; assay type: functional, organism-based; how it was run: as §1
Influenza B virus = experiment: Antiviral activity against influenza B virus infected in MDCK cells assessed as inhibition of virus induced cytopathic effect; assay type: functional, organism-based
Punta Toro virus = experiment: Antiviral activity against Punta Toro virus infected in african green monkey Vero cells assessed as inhibition of virus induced cytopathic effect; assay type: functional, organism-based; how it was run: as §1
[3] = test system: Mammalian orthoreovirus 1; experiment: Antiviral activity against Reovirus 1 infected in african green monkey Vero cells assessed as inhibition of virus induced cytopathic effect; assay type: functional, organism-based; how it was run: as §1
Sindbis virus = experiment: Antiviral activity against Sindbis virus infected in african green monkey Vero cells assessed as inhibition of virus induced cytopathic effect; assay type: functional, organism-based; how it was run: as §1
Influenza A virus [4] = experiment: Antiviral activity against influenza A H3N2 virus infected in […] cells assessed as inhibition of virus induced cytopathic effect; assay type: functional, organism-based
Influenza A virus [5] = experiment: Antiviral activity against influenza A H1N1 virus infected in […] cells assessed as inhibition of virus induced cytopathic effect; assay type: functional, organism-based
Human alphaherpesvirus 1 = experiment: Antiviral activity against HSV1 KOS infected in human HEL cells assessed as inhibition of virus induced cytopathic effect; assay type: functional, organism-based; how it was run: as §1
Feline coronavirus = experiment: Antiviral activity against Feline coronavirus infected in CRFK cells assessed as inhibition of virus induced cytopathic effect; assay type: functional, organism-based; how it was run: as §1

Nc1ccn([C@@H]2O[C@H](CO)[C@@H](O)[C@@H]2O)c(=O)n1 [CYTARABINE]
IC50 (CCRF-CEM): 0.024 µM | IC50 (L1210): 0.024 µM

CCOC(=O)c1c[nH]c(=O)n([C@@H]2O[C@H](CO)[C@@H](O)[C@@H]2O)c1=O
IC50 [1]: > 500 µM | IC50 (CCRF-CEM): > 500 µM | IC50 (L1210): > 500 µM

O=c1[nH]c(=O)n([C@@H]2O[C@H](CO)[C@@H](O)[C@@H]2O)c2c1CCCC2
IC50 [1]: > 500 µM | IC50 (CCRF-CEM): > 500 µM | IC50 (L1210): > 500 µM

CC(=O)c1cnc2n(c1=O)[C@@H]1[C@H](O2)O[C@H](CO[Si](C)(C)C(C)(C)C)[C@H]1O[Si](C)(C)C(C)(C)C
IC50 [1]: 7.9 µM | IC50 (CCRF-CEM): 7.5 µM | IC50 (L1210): 6 µM

CN(C)/C=N\C1=N[C@@H]2[C@H](O1)O[C@H](CO)[C@H]2O
IC50 [1]: > 500 µM | IC50 (CCRF-CEM): > 500 µM | IC50 (L1210): > 500 µM

CC(=O)c1c[nH]c(=O)n([C@@H]2O[C@H](CO)[C@@H](O)[C@@H]2O)c1=O
IC50 [1]: > 500 µM | IC50 (CCRF-CEM): > 500 µM | IC50 (L1210): > 500 µM

CC(C)(C)[Si](C)(C)OC[C@H]1O[C@H]2Oc3nc4c(c(=O)n3[C@H]2[C@@H]1O[Si](C)(C)C(C)(C)C)CCCC4
Activity (Human alphaherpesvirus 2): inactive | Activity [2]: inactive | EC50 (Vaccinia virus): 45 µM | Activity (Human respirovirus 3): inactive | Activity (Influenza B virus): inactive | IC50 [1]: 129 µM | Activity (Punta Toro virus): inactive | Activity [3]: inactive | Activity (Sindbis virus): inactive | IC50 (CCRF-CEM): 126 µM | EC50 (CCRF-CEM; ccrf-cem): Not Active | Activity (Influenza A virus [4]): inactive | Activity (Influenza A virus [5]): inactive | Activity (Human alphaherpesvirus 1): inactive | Activity (Feline coronavirus): inactive | IC50 (L1210): 201 µM

C/C(N)=C1/C=NC(=O)N([C@@H]2O[C@H](CO)[C@@H](O)[C@@H]2O)C1=O
IC50 [1]: 299 µM | IC50 (CCRF-CEM): 217 µM | IC50 (L1210): 211 µM

C/C(N)=C1/C=NC(=O)N([C@@H]2O[C@H](CO[Si](C)(C)C(C)(C)C)[C@@H](O[Si](C)(C)C(C)(C)C)[C@@H]2O)C1=O
IC50 [1]: 18 µM | IC50 (CCRF-CEM): 17 µM

CC(=O)c1cnc2n(c1=O)[C@@H]1[C@H](O2)O[C@H](CO)[C@H]1O
IC50 [1]: 380 µM | IC50 (CCRF-CEM): 254 µM | IC50 (L1210): 312 µM

CC(C)(C)[Si](C)(C)OC[C@H]1O[C@H]2Oc3nc(=O)c4c(n3[C@H]2[C@@H]1O[Si](C)(C)C(C)(C)C)CCCC4
IC50 [1]: 185 µM | IC50 (CCRF-CEM): 212 µM | IC50 (L1210): 229 µM

CN(C)/C=N\C1=N[C@@H]2[C@H](O1)O[C@H](CO[Si](C)(C)C(C)(C)C)[C@H]2O[Si](C)(C)C(C)(C)C
IC50 [1]: 226 µM | IC50 (CCRF-CEM): 215 µM | IC50 (L1210): 254 µM

O=c1nc2n(c3c1CCCC3)[C@@H]1[C@H](O2)O[C@H](CO)[C@H]1O
IC50 [1]: > 500 µM | IC50 (CCRF-CEM): > 500 µM | IC50 (L1210): > 500 µM

CCOC(=O)c1cnc2n(c1=O)[C@@H]1[C@H](O2)O[C@H](CO)[C@H]1O
IC50 [1]: > 500 µM | IC50 (CCRF-CEM): > 500 µM | IC50 (L1210): > 500 µM

O=c1[nH]c2c(c(=O)n1[C@@H]1O[C@H](CO)[C@@H](O)[C@@H]1O)CCCC2
IC50 [1]: > 500 µM | IC50 (CCRF-CEM): > 500 µM | IC50 (L1210): > 500 µM

O=c1c2c(nc3n1[C@@H]1[C@H](O3)O[C@H](CO)[C@H]1O)CCCC2
IC50 [1]: > 500 µM | IC50 (CCRF-CEM): > 500 µM | IC50 (L1210): > 500 µM
